Key:
Format in all cases: functional, Cercopithecidae
[1] = Time from injection to 95% recovery of the twitch response at the ED95 dose in male Rhesus monkey.
In short: (§1)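 Anesthetized, ventilated male rhesus monkeys received sequential iv bolus doses with extensor digitorum twitch recorded. Onset is injection to peak twitch inhibition. Duration is injection to 95% twitch recovery. Values at the ED95 were read from plots of onset or duration vs dose. Means ± SE across animals.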

[2] = Time from injection to peak inhibition of twitch response at the ED95 dose in male Rhesus monkey.; in short: as §1
[3] = Selectivity index is changes in heart rate(cv dose) to the suppression of twitch response (ED95) in male Rhesus monkey
In short: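 Same anesthetized male rhesus preparation, with blood pressure, heart rate and EKG recorded alongside twitch during sequential iv doses up to 6.4 mg/kg. Cardiovascular threshold dose is the dose giving ≥10% change in heart rate or mean arterial pressure. Index = mean threshold dose / mean ED95 (extensor digitorum).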

[4] = Dose required for 95% suppression of the twitch response at the extensor digitorum in male Rhesus monkey.
In short: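 Adult male rhesus monkeys (8–15 kg) under ketamine (5 mg/kg i.m.) and pentobarbital (2–5 mg/kg iv) induction, then N2O 60%/O2 40%/halothane 0.5–1%, ventilated, core temperature 37–38 °C. Twitch of extensor digitorum was recorded after ≥20 min stable baseline. Sequential iv bolus doses from 0.03 to 6.4 mg/kg. Per-animal ED95 came from log-probability regression of dose vs % block. Other lines give the single dose tested with its % block.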

[5] = Cercopithecidae, read-out: ED95

| SMILES | Duration [1] | Onset [2] | Selectivity index [3] | ED95 [4, 5] | ED95 [4] |
| --- | --- | --- | --- | --- | --- |
| COc1cc2c(cc1OC)[C@@H](c1cc(OC)c(OC)c(OC)c1)[N@+](C)(CCCOC(=O)/C(Cl)=C/C(=O)OCCC[N@+]1(C)CCc3cc(OC)c(OC)cc3[C@H]1Cc1cc(OC)c(OC)c(OC)c1)CC2.[Cl-].[Cl-] | 3.7 min |  |  |  |  |
| COc1cc2c(cc1OC)[C@H](c1cc(OC)c(OC)c(OC)c1)[N@@+](C)(CCCOC(=O)CCCCCCCC(=O)OCCC[N@+]1(C)CCc3cc(OC)c(OC)cc3[C@H]1Cc1cc(OC)c(OC)c(OC)c1)CC2.[Cl-].[Cl-] | 9.7 min | 79 s | 19 | 0.17 mg/kg |  |
| COc1cc2c(cc1OC)[C@H](c1cc(OC)c(OC)c(OC)c1)[N@@+](C)(CCCOC(=O)/C=C(\Cl)C(=O)OCCC[N@@+]1(C)CCc3cc(OC)c(OC)cc3[C@@H]1c1cc(OC)c(OC)c(OC)c1)CC2.[Cl-].[Cl-] |  |  | 1.5 |  |  |
| COc1cc2c(cc1OC)[C@H](c1cc(OC)c(OC)c(OC)c1)[N@@+](C)(CCCOC(=O)CCC(F)(F)C(=O)OCCC[N@+]1(C)CCc3cc(OC)c(OC)cc3[C@H]1Cc1cc(OC)c(OC)c(OC)c1)CC2.[Cl-].[Cl-] | 5.7 min | 48 s |  | 0.22 mg/kg |  |
| COc1cc2c(cc1OC)[C@H](c1cc(OC)c(OC)c(OC)c1)N(CCCOC(=O)/C=C(\Cl)C(=O)OCCC[N@+]1(C)CCc3cc(OC)c(OC)cc3[C@H]1Cc1cc(OC)c(OC)c(OC)c1)CC2.Cl.[Cl-] | 5.4 min | 38 s |  | 0.87 mg/kg |  |
| COc1cc2c(cc1OC)[C@H](c1cc(OC)c(OC)c(OC)c1)[N@@+](C)(CCCOC(=O)C(F)(F)CC(=O)OCCC[N@+]1(C)CCc3cc(OC)c(OC)cc3[C@H]1Cc1cc(OC)c(OC)c(OC)c1)CC2.[Cl-].[Cl-] | 4.9 min | 26 s |  | 0.39 mg/kg |  |
| COc1cc2c(cc1OC)[C@H](c1cc(OC)c(OC)c(OC)c1)[N@@+](C)(CCCOC(=O)CCCCCCCCC(=O)OCCC[N@+]1(C)CCc3cc(OC)c(OC)cc3[C@H]1Cc1cc(OC)c(OC)c(OC)c1)CC2.[Cl-].[Cl-] | 13.5 min | 110 s |  | 0.2 mg/kg |  |
| COc1cc2c(cc1OC)[C@H](c1cc(OC)c(OC)c(OC)c1)[N@@+](C)(CCCOC(=O)CCCCC(=O)OCCC[N@+]1(C)CCc3cc(OC)c(OC)cc3[C@H]1Cc1cc(OC)c(OC)c(OC)c1)CC2.[Cl-].[Cl-] | 13 min | 75 s |  | 0.136 mg/kg |  |
| COc1ccc([C@@H]2c3cc(OC)c(OC)cc3CC[N@@+]2(C)CCCOC(=O)CC(F)(F)C(=O)OCCC[N@+]2(C)CCc3cc(OC)c(OC)cc3[C@H]2Cc2cc(OC)c(OC)c(OC)c2)cc1OC.[Cl-].[Cl-] | 3.9 min | 55 s |  | 0.06 mg/kg |  |
| COc1cc2c(cc1OC)[C@H](c1cc(OC)c(OC)c(OC)c1)[N@@+](C)(CCCOC(=O)/C=C(\Cl)C(=O)OCCC[N@+]13CCc4cc(OC)c(OC)c(OC)c4[C@H]1Cc1cc(OC)c(OC)c(OC)c1C3)CC2.[Cl-].[Cl-] | 4.5 min | 28 s |  | 0.8 mg/kg |  |
| COc1cc2c(cc1OC)[C@H](c1cc(OC)c(OC)c(OC)c1)[N@@+](C)(CCCOC(=O)/C=C(\Cl)C(=O)OCCC[N@+]1(C)CCc3cc(OC)c(OC)cc3[C@H]1Cc1cc(OC)c(OC)c(OC)c1)CC2.[Cl-].[Cl-] (stereo in doubt; 24a) [GANTACURIUM CHLORIDE] |  |  | 57 |  | 0.063 mg/kg |
| COc1cc2c(cc1OC)[C@H](c1cc(OC)c(OC)c(OC)c1)[N@@+](C)(CCCOC(=O)/C=C(\Cl)C(=O)OCCC[N@+]1(C)CCc3cc(OC)c(OC)cc3[C@H]1Cc1cc(OC)c(OC)c(OC)c1)CC2.[Cl-].[Cl-] (stereo in doubt; 24a/24b) [GANTACURIUM CHLORIDE] |  |  | 27 |  | 0.163 mg/kg |
| COc1cc2c(cc1OC)[C@@H](Cc1cc(OC)c(OC)c(OC)c1)[N+](C)(CCCOC(=O)CC/C=C/CCC(=O)OCCC[N+]1(C)CCc3cc(OC)c(OC)cc3[C@H]1Cc1cc(OC)c(OC)c(OC)c1)CC2.[Cl-].[Cl-] (some centres not stated) [MIVACURIUM CHLORIDE] |  |  | 24 |  |  |
